Series [1] has as its system isolated rat heart. The conditions noted are these: uptake-2 blocked pharmacologically; cited from earlier work.
The conditions of series [2]: rats, t = 30 min, n = 5, mean ± SD; cited from earlier work.
The nature of series [3]: MicroPET imaging study in rhesus macaque. The format is in vivo, rhesus macaque monkey. Conditions: PET.
The nature of series [4]: Biodistribution studies in rats. The format is in vivo, rat. The conditions noted are these: t = 30 min after intravenous injection, n = 5, mean ± SD. The method, boiled down: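 Rats received the fluorine-18 labelled test compound by intravenous injection. Tissue radioactivity was determined 30 min later and expressed as % injected dose/g, with n = 5 each.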

Like-named read-outs stand apart in the source and are kept apart here.

Consider `N=[11C](N)NCCc1ccc(F)c(O)c1` [[^11C]4F-MHPG, [^11C]4-fluoro-m-hydroxyphenethylguanidine], for which, in series [1], the “Major Clearance T1/2” value is given as more than 73 h and the “Neuronal uptake rate Kup” value is 0.72 ml/min/g wet. Moreover, in series [2], the “Tissue concentration, adrenal medulla” value was 0.56 ± 0.21 % injected dose/g; the “Tissue concentration, blood” value was 0.08 ± 0.01 % injected dose/g; the “Tissue concentration, left ventricle” value is recorded as 1.77 ± 0.27 % injected dose/g; the “Tissue concentration, liver” value is reported as 1.22 ± 0.18 % injected dose/g. Besides, in series [2], the “Tissue concentration, lung” value was 0.56 ± 0.15 % injected dose/g and the “Tissue concentration, spleen” value is reported as 0.52 ± 0.10 % injected dose/g.
Take “[^11C]-(−)-m-hydroxyephedrine [[^11C]HED]”: in series [1], the “Neuronal uptake rate Kup” value was 2.7 ± 0.4 ml/min/g wet.
In the case of `N=C(N)NCc1ccc([18F])cc1` [[^18F]PFBG, p-[^18F]fluorobenzylguanidine], the “Major Clearance T1/2” value in series [1] is given as 0.53 ± 0.06 h.
Consider `NC(N)=NCc1cccc([125I])c1` [[^125I]MIBG], for which, in series [2], the “Tissue concentration, adrenal medulla” value is given as 1.53 ± 0.08 % injected dose/g; the “Tissue concentration, blood” value was 0.10 ± 0.01 % injected dose/g; the “Tissue concentration, liver” value is 1.19 ± 0.06 % injected dose/g; the “Tissue concentration, lung” value is 2.31 ± 0.19 % injected dose/g. Also, the “Tissue concentration, spleen” value in series [2] is listed as 0.85 ± 0.06 % injected dose/g.
As to `N=C(N)NCc1cccc([123I])c1` [[^123I]MIBG, [^123I]-m-iodobenzylguanidine], in series [1], the “Major Clearance T1/2” value is 3.5 ± 1.8 h.
As for `N=C(N)NCCc1ccc([18F])c(O)c1` [[^18F]4F-MHPG, [^18F]4-fluoro-m-hydroxyphenethylguanidine], in series [3], the “Retention of the tracer in the lungs” value is reported as “essentially no retention” and the “Uptake in the liver relative to cardiac uptake” value is reported as “a little lower than the cardiac uptake”. Besides, the “Activity in the vertebrae of the spine (in vivo defluorination)” value in series [3] (sagittal images) is recorded as “little or no activity”. In series [4], the “Tissue concentration, adrenal medulla” value was 0.54 ± 0.08 % injected dose/g; the “Tissue concentration, blood” value turned out to be 0.07 ± 0.01 % injected dose/g; the “Tissue concentration, left ventricle” value was 1.45 ± 0.13 % injected dose/g; the “Tissue concentration, liver” value was 1.14 ± 0.16 % injected dose/g. For the same compound, in series [4], the “Tissue concentration, lung” value is on record as 0.43 ± 0.08 % injected dose/g and the “Tissue concentration, spleen” value was 0.56 ± 0.10 % injected dose/g.
